The source of these data is ChEMBL document CHEMBL1629554, “Activity of the small modified amino acid alpha-hydroxy glycineamide on in vitro and in vivo human immunodeficiency virus type 1 capsid assembly and infectivity” (Antimicrob Agents Chemother, 2008).

The test system of data set [1] is Human immunodeficiency virus 1. The experiment in a line: Antiviral activity against HIV-1 infected in human HeLa cells assessed as inhibition of viral p24 tubular assembly at 100 uM by TEM assay. The format is functional, organism-based. Put shortly: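 HeLa-tat cells (10⁵) seeded 1 day before, transfected (FuGENE6) with pC37M plasmid expressing p17-p24 fusion, 100 μM compound in culture medium. At 48–72 h posttransfection fixed in fresh 2.5% glutaraldehyde and intracellular tubular structures examined by TEM.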

The subject of data set [2] is Human immunodeficiency virus 1. The experiment in a line: Antiviral activity against reverse transcriptase and protease inhibitor-resistant HIV-1 isolate HI93-49 harboring reverse transcriptase L74V, V106I and protease […] mutant gene infected in human PBMC. Conditions: Human immunodeficiency virus 1, isolate HI93-49. The format is functional, organism-based. Put shortly:
(§1)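 Clinical isolate stocks were grown in PBMC and titred by 10-fold serial dilution (TCID50). PBMC (600,000 cells/ml) were infected at 100 TCID50 and cultured with 1, 4, 16, 64 or 256 μM α-HGA, in duplicate, with untreated infected controls. Medium was changed on days 5–7. Supernatant p24 was measured by sandwich ELISA against a recombinant p24 standard up to day 14, and EC50 was derived.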

The test system of another data set is HeLa. Nature of the data set: Cytotoxic activity against human HeLa cells at 1000 uM after 14 days by trypan blue assay. Conditions: 336 h. The format is cell-based. Put shortly: (§2)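 PBMC (600,000 cells/ml) or cell lines (200,000 cells/ml) cultured 14 days with 25, 100, 250, 500 or 1,000 μM compound; viable and dead cells counted in a counting chamber after 0.4% trypan blue staining.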

The test system of another data set is CCRF-CEM. Nature of the data set: Cytotoxic activity against human CEM cells at 1000 uM after 14 days by trypan blue assay. Conditions: 336 h. The format is cell-based. Put shortly:
as §2

The test system of data set [3] is Human immunodeficiency virus 1. The experiment in a line: Antiviral activity against HIV-1 SF-2 infected in human H9 cells assessed as appearance of tubular core viral particles at 10 uM by TEM assay (reference value: 6%). The class given is functional.
For data set [4], the system named is Human immunodeficiency virus 1. The experiment in a line: Antiviral activity against HIV-1 assessed as inhibition of viral p24 tubular protein assembly at 100 uM by TEM assay. The class given is functional, organism-based.
The subject of data set [5] is Human immunodeficiency virus 1. Nature of the data set: Antiviral activity against HIV-1 3B infected in human PBMC. The format is functional, organism-based. Conditions: Human immunodeficiency virus 1, 3B.
A further data set deals with Human alphaherpesvirus 2. The experiment in a line: Antiviral activity against Herpes simplex virus type 2 infected in HEL cells. The class given is functional, organism-based. Conditions: Human alphaherpesvirus 2, HEL. The gist of the method:
(§3)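 Cell cultures grown to confluence in microtiter wells, inoculated with 100 TCID50 of virus; after 1 h adsorption, residual virus removed, then incubated with fivefold dilutions of test compound. Viral cytopathicity scored once complete in untreated infected control cultures.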

Data set [6] concerns Human immunodeficiency virus 1. Nature of the data set: Antiviral activity against reverse transcriptase and protease inhibitor-resistant HIV-1 isolate HI96-88 harboring reverse transcriptase M41L, E44A, D67N, T69D, L210W, T215Y and protease L63P mutant gene infected in human PBMC. The class given is functional, organism-based. Conditions: Human immunodeficiency virus 1, isolate HI96-88. The gist of the method: as §1

Data set [7] has as its system Human immunodeficiency virus 1. The experiment in a line: Antiviral activity against reverse transcriptase and protease inhibitor-resistant HIV-1 isolate HI94-18 harboring reverse transcriptase M230S mutant gene infected in human PBMC. The format is functional, organism-based. Conditions: Human immunodeficiency virus 1, isolate HI94-18. The gist of the method: as §1

Data set [8] concerns Human immunodeficiency virus 1. Nature of the data set: Antiviral activity against HIV-1 SF-2 infected in human H9 cells assessed as appearance of irregular core viral particles at 10 uM by TEM assay (reference value: 1%). The format is functional.
Data set [9] deals with Human immunodeficiency virus 1. Nature of the data set: Antiviral activity against reverse transcriptase and protease inhibitor-resistant HIV-1 isolate HI90-317 harboring reverse transcriptase M41L, T215Y and protease M36I, […], A71T, I93L mutant gene infected in human PBMC. The class given is functional, organism-based. Conditions: Human immunodeficiency virus 1, isolate HI90-317. Put shortly:
as §1

The test system of data set [10] is Vesicular stomatitis virus. Nature of the data set: Antiviral activity against Vesicular stomatitis virus infected in human HeLa cells. The format is functional, organism-based.
Data set [11] has as its system Human immunodeficiency virus 1. The experiment in a line: Antiviral activity against HIV-1 SF-2 infected in human H9 cells assessed as appearance of partially empty core viral particles at 10 uM by TEM assay (reference value: 13%). The class given is functional.
The subject of data set [12] is Human immunodeficiency virus 1. Nature of the data set: Antiviral activity against HIV-1 SF-2 infected in human H9 cells assessed as appearance of empty core viral particles at 10 uM by TEM assay (reference value: 0%). The format is functional.
The test system of another data set is Human respirovirus 3. The experiment in a line: Antiviral activity against Parainfluenza virus 3 infected in african green monkey Vero cells. The format is functional, organism-based. Conditions: Human respirovirus 3, Vero. Put shortly:
as §3

Data set [13] relates to Human immunodeficiency virus 1. Nature of the data set: Antiviral activity against reverse transcriptase and protease inhibitor-resistant HIV-1 isolate HI93-124 harboring reverse transcriptase N67D, T69D, K70R, T215F, K219Q and protease […] mutant gene infected in human PBMC. The format is functional, organism-based. Conditions: Human immunodeficiency virus 1, isolate HI93-124. The gist of the method: as §1

The subject of data set [14] is Human immunodeficiency virus 1. Nature of the data set: Antiviral activity against HIV-1 assessed as inhibition of viral p24 tubular protein assembly by spectrophotometry. The class given is functional, organism-based.
In data set [15] the test system is Human immunodeficiency virus 1. The experiment in a line: Antiviral activity against reverse transcriptase and protease inhibitor-resistant HIV-1 isolate HI96-90 harboring reverse transcriptase M41L, E44A, V118L, M184V, L210W, T215Y and protease L10I, L63P mutant gene infected in human PBMC. Conditions: Human immunodeficiency virus 1, isolate HI96-90. The class given is functional, organism-based. Put shortly:
as §1

Data set [16] concerns Human immunodeficiency virus 1. Nature of the data set: Antiviral activity against reverse transcriptase and protease inhibitor-resistant HIV-1 isolate HI98-82 harboring reverse transcriptase M184V and protease L10I, I47M, L63P, I93L mutant gene infected in human PBMC. The format is functional, organism-based. Conditions: Human immunodeficiency virus 1, isolate HI98-82. Put shortly:
as §1

Data set [17] concerns Human immunodeficiency virus 1. The experiment in a line: Antiviral activity against HIV-1 SF-2 infected in human H9 cells assessed as appearance of tangential slice of dense core viral particles at 10 uM by TEM assay (reference value: 29%). The class given is functional.
The subject of data set [18] is Human immunodeficiency virus 1. Nature of the data set: Antiviral activity against HIV-1 SF-2 infected in human H9 cells assessed as appearance of parallel slice of dense core viral particles at 10 uM by TEM assay (reference value: 41%). The format is functional.
Another data set deals with FM3A. The experiment in a line: Cytotoxic activity against mouse FM3A cells at 1000 uM after 14 days by trypan blue assay. The class given is cell-based. Conditions: 336 h. Put shortly: as §2

Calls of active or inactive are those of the source. No cut-off for these calls is given here.

Broadly, the EC50 is the concentration giving half of the maximal effect. On to `NC(=O)C(N)O` (stereo not drawn), for which the inhibition result in [1], in [4] and in data set [14] was “Active” each time. The EC50 in data set [2] was 15 µM; in data set [5], 8 µM; in the data set on Human alphaherpesvirus 2 it was 2000 µM; in data set [6] it was 24 µM; in [7], 16 µM; in data set [9] it was 20 µM. Further, the EC50 in data set [10] came to 2000 µM; in the data set with Human respirovirus 3, 2000 µM; in data set [13], 33 µM; in [15], 8.6 µM; in [16] it was 33 µM. The Activity result in the data set on HeLa was “Non-toxic”; in the data set on CCRF-CEM, “Non-toxic”; in [3] it was 6%; in data set [8], 10%; in [11], 33%; in [12], 9%. Further, the Activity is on record as 19% in data set [17], 11% in [18] and “Non-toxic” in the data set with FM3A.
